The values that follow come from ChEMBL document CHEMBL1134640, “A novel series of highly potent benzimidazole-based microsomal triglyceride transfer protein inhibitors” (J Med Chem, 2001).

Assay [1] can be described thus: PlasmaTC lowering was determined in standard-diet-fed cynomolgus monkeys after 16h of postdosing at 5 mg/kg. The class given is functional, Cercopithecidae. The essentials: (§1)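 Cynomolgus monkeys on standard diet received oral dosing once daily for 7 days. Plasma TC was measured 16 h postdosing. Values are percent lowering at a stated dose (mg/kg), or ED50, the dose producing 50% TC lowering.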

Assay [2] is described as follows: PlasmaTC lowering was determined in standard-diet-fed cynomolgus monkeys after 16h of postdosing at 10 mg/kg. The class given is functional, Cercopithecidae. The essentials: as §1
Assay [3] can be described thus: Dose required for 50% lowering of plasma TC in standard-diet-fed cynomolgus monkeys. The conditions noted are these: Cercopithecidae. It is filed as functional. The method in brief: as §1
Assay [4] in a line: PlasmaTC lowering was determined in standard-diet-fed cynomolgus monkeys after 16h of postdosing at 2.5 mg/kg. It is filed as functional, Cercopithecidae. The method in brief: as §1
Assay [5] has as its target T1, Microsomal triglyceride transfer protein large subunit (Homo sapiens, UniProt P55157).
T1 sequence (P55157 whole entry): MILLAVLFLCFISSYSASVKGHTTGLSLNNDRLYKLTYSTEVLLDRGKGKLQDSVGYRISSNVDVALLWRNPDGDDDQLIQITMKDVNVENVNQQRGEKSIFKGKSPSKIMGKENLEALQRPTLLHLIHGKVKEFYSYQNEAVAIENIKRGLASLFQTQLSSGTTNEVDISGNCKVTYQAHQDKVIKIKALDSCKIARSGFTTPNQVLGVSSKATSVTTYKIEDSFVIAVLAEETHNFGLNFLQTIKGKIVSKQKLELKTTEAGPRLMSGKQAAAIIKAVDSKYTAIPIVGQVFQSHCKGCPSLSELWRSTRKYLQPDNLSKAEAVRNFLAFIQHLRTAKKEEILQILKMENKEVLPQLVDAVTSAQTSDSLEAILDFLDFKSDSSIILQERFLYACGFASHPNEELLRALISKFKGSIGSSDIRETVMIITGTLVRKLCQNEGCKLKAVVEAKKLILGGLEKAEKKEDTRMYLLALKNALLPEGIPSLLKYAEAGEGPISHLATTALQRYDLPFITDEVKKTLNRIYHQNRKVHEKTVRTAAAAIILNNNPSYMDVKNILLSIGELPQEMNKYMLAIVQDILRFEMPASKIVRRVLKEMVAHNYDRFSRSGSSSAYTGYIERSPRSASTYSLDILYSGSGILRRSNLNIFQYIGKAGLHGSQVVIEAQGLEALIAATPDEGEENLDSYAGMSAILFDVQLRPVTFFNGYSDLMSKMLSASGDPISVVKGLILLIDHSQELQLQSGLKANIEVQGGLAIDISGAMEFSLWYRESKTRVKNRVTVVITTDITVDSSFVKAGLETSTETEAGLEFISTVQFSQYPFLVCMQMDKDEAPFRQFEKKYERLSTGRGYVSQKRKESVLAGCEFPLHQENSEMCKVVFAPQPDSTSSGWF
As to the kind of experiment: In vitro inhibition of human microsomal triglyceride transfer protein using triglyceride transfer assay.

Assay [6] can be described thus: PlasmaTC lowering was determined in standard-diet-fed cynomolgus monkeys after 16h of postdosing at 1.25 mg/kg. The class given is functional, Cercopithecidae. The essentials:
as §1

The nature of assay [7]: Dose required for 50% lowering of plasma TC in standard-diet-fed golden Syrian hamsters 16h postdosing. The class given is functional. The method in brief:
(§2)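 Golden Syrian hamsters on standard diet were dosed orally once daily for 3 days. Plasma total cholesterol was measured 16 h after dosing. Values are percent TC lowering at a given dose (mg/kg), or ED50, the dose giving 50% plasma TC lowering.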

Assay [8] addresses T1, Microsomal triglyceride transfer protein large subunit. As to the kind of experiment: (§3) In vitro inhibition of human microsomal triglyceride transfer protein in HepG2 cells using apoB secretion assay. It is filed as functional, cell-based.
Assay [9] is described as follows: Dose required for 50% lowering of plasma TC in standard-diet-fed cynomolgus monkeys 16h postdosing. The conditions noted are these: Cercopithecidae. It is filed as functional. The method in brief: as §1
Assay [10] is described as follows: PlasmaTC lowering was determined in standard-diet-fed cynomolgus monkeys after 16h of postdosing of at 0.1 mg/kg. It is filed as functional, Cercopithecidae. The method in brief: as §1
Assay [11] is described as follows: Dose required for 50% lowering of plasma TC in standard-diet-fed golden Syrian hamsters 16h postdosing. It is filed as functional. The method in brief:
as §2

The nature of assay [12]: PlasmaTC lowering was determined in standard-diet-fed cynomolgus monkeys after 16h of postdosing of at 0.3 mg/kg. It is filed as functional, Cercopithecidae. The essentials:
as §1

The target in assay [13] is T1, Microsomal triglyceride transfer protein large subunit. Nature of the assay: In vitro inhibition of human Microsomal Triglyceride Transfer Protein, (triglyceride transfer assay).
Assay [14] can be described thus: PlasmaTC lowering was determined in standard-diet-fed cynomolgus monkeys after 16h of postdosing of at 1 mg/kg. It is filed as functional, Cercopithecidae. The method in brief:
as §1

For assay [15], the target named is T1, Microsomal triglyceride transfer protein large subunit. The description is as §3. It is filed as cell-based.
Assay [16] in a line: PlasmaTC lowering was determined in standard-diet-fed cynomolgus monkeys after 16h of postdosing of at 1.25 mg/kg. It is filed as functional, Cercopithecidae. The essentials: as §1
The nature of assay [17]: PlasmaTC lowering was determined in standard-diet-fed cynomolgus monkeys after 16h of postdosing of at 5 mg/kg. It is filed as functional, Cercopithecidae. The method in brief: as §1
Assay [18] is described as follows: PlasmaTC lowering was determined in standard-diet-fed cynomolgus monkeys after 16h of postdosing of at 2.5 mg/kg. The class given is functional, Cercopithecidae. The method in brief:
as §1

In assay [19] the test system is Mesocricetus auratus. Nature of the assay: TC lowering at 8 mg/kg was measured as % lowering of plasma TC in standard-diet-fed golden Syrian hamsters 16h postdosing.
Assay [20] in a line: TC lowering at dose was measured as % lowering of plasma TC in standard-diet-fed cynomolgus monkeys 16h postdosing. The class given is functional, Cercopithecidae. The essentials: as §1
The subject of assay [21] is Mesocricetus auratus. Nature of the assay: 50% lowering of plasma TC in standard-diet-fed golden Syrian hamsters 16h postdosing. 15 mg/kg required for.
Assay [22] concerns Mesocricetus auratus. As to the kind of experiment: PlasmaTC lowering was determined in standard-diet-fed after 16h of postdosing of at 15 mg/kg in golden Syrian hamsters.
In assay [23] the target is T1, Microsomal triglyceride transfer protein large subunit. As to the kind of experiment: In vitro inhibition of human Microsomal Triglyceride Transfer Protein (triglyceride transfer assay).
A short description of assay [24]: ED50 represents dose required for 50% lowering of plasma TC in standard-diet-fed golden Syrian hamsters 16h postdosing. The conditions noted are these: Mesocricetus auratus.

As to `O=C(NC1CCN(CCCCC2(C(=O)NCC(F)(F)F)c3ccccc3-c3ccccc32)CC1)c1ccccc1-c1ccc(C(F)(F)F)cc1` [LOMITAPIDE], the TC lowering is listed as -74% in [1], -88% in [2], -65% in [4] and -35% in assay [6]. Moreover, the figures for the ED50 in [3] and in [7] were 2 mg/kg and 2.3 mg/kg, respectively. The IC50 (usually the point on the concentration scale where inhibition reaches its midpoint) was 8 nM in assay [5] and 0.8 nM in assay [8].
On to `Cc1ccc2c(nc(C)n2CCCCC2(C(=O)NCC(F)(F)F)c3ccccc3-c3ccccc32)c1NC(=O)c1ccccc1-c1ccc(C(F)(F)F)cc1`, for which the ED50 was determined as 0.38 mg/kg in [9] and 0.28 mg/kg in assay [11]. The TC lowering in [10] was -28%; in assay [12] it was -43%; in assay [14], -76%; in [16], -83%. Besides, the IC50 in assay [13] was 1 nM; in assay [15], 0.03 nM.
In assay [11], `Cc1nc2c(NC(=O)c3ccccc3-c3ccc(C(F)(F)F)cc3)cccc2n1CCCCC1(C(=O)NCC(F)(F)F)c2ccccc2-c2ccccc21` yielded an ED50 of 2.5 mg/kg. The values for the TC lowering in [17] and in assay [16] were -80% and -51%, respectively. Also, the IC50 in assay [13] is 1 nM; in [15], 0.15 nM.
For the compound `Cc1ccc2c(ncn2CCCCC2(C(=O)NCC(F)(F)F)c3ccccc3-c3ccccc32)c1NC(=O)c1ccccc1-c1ccc(C(F)(F)F)cc1`, the ED50 in assay [11] worked out at 3.8 mg/kg. Also, the TC lowering in assay [18] is recorded as -68%. In addition, the 50% inhibitory concentration (IC50) in assay [13] stood at 1 nM; in assay [15] it was 0.02 nM.
For the compound `CC(C)c1nc2c(NC(=O)c3ccccc3-c3ccc(C(F)(F)F)cc3)cccc2n1CCCCC1(C(=O)NCC(F)(F)F)c2ccccc2-c2ccccc21`, the TC lowering in the assay with Mesocricetus auratus [19] is on record as -60%; in assay [20], -39%. For the same compound, the half-maximal inhibitory concentration (IC50) in assay [13] is 4 nM; in [15], 0.06 nM.
Take `CCCc1nc2c(NC(=O)c3ccccc3-c3ccc(C(F)(F)F)cc3)cccc2n1CCCCC1(C(=O)NCC(F)(F)F)c2ccccc2-c2ccccc21`: the half-inhibitory concentration (IC50) in assay [13] was found to be 2 nM. Moreover, in the assay with Mesocricetus auratus [21], the TC lowering is -44%.
As for `O=C(Nc1cccc2c1ncn2CCCC1(C(=O)NCC(F)(F)F)c2ccccc2-c2ccccc21)c1ccccc1-c1ccc(C(F)(F)F)cc1`, the TC lowering in the assay on Mesocricetus auratus [22] is reported as -11%. For the same compound, in assay [13], the IC50 turned out to be 10 nM.
In the case of `O=C(Nc1cccc2c1ncn2CCCCC1(C(=O)NCC(F)(F)F)c2ccccc2-c2ccccc21)c1ccccc1-c1ccc(C(F)(F)F)cc1`, the results for the IC50 in [23] and in assay [15] were 5 nM and 0.24 nM, respectively. The TC lowering in assay [18] is -19%; in assay [17] it was -52%. In addition, the ED50 in assay [24] stood at 12 mg/kg.
